Assay results taken from ChEMBL document CHEMBL3091446, “Development of fluorinated CB(2) receptor agonists for PET studies” (Bioorg Med Chem, 2013).

What was measured:
Cannabinoid receptor 2 [1] = biological target: T1, Cannabinoid receptor 2 (Homo sapiens, UniProt P34972); assay: Binding affinity to human cannabinoid CB2 receptor
How it was run: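 Membranes from sonicated CHO cells stably expressing human CB2 (about 100,000 cells/well). Incubated 120 min at 37 °C with 1 nM [3H]CP-55,940, test compound at 10^-10 to 10^-5 M, in TRIS pH 7.4 with 12 mM MgCl2 and 2% BSA. Nonspecific binding defined by 10 µM CP-55,940. Filtration and scintillation counting; duplicates. IC50 by nonlinear regression, converted to Ki by Cheng-Prusoff (Kd 11.8 nM).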

Cannabinoid receptor 1 [2] = biological target: T2, Cannabinoid receptor 1 (Homo sapiens, UniProt P21554); assay: Binding affinity to human cannabinoid CB1 receptor
Cannabinoid receptor 2 [3] = biological target: T1, Cannabinoid receptor 2; assay: Displacement of [3H]CP-55,940 from human recombinant cannabinoid CB2 receptor expressed in CHO cells; assay type: cell-based
Cannabinoid receptor 2 [4] = biological target: T1, Cannabinoid receptor 2; assay: Displacement of [3H]CP-55,940 from human recombinant cannabinoid CB2 receptor expressed in CHO cells at 1 uM; assay type: cell-based
Homo sapiens = species: Homo sapiens; assay: Selectivity ratio of Ki for human recombinant cannabinoid CB1 receptor to Ki for human recombinant cannabinoid CB2 receptor
Cannabinoid receptor 1 [5] = biological target: T2, Cannabinoid receptor 1; assay: Displacement of [3H]CP-55,940 from human recombinant cannabinoid CB1 receptor expressed in CHO cells; assay type: cell-based
[6] = Lipophilicity, log P of the compound; assay type: physicochemical; conditions: octanol/water
[7] = Metabolic stability in mouse plasma assessed as compound remaining after 10 mins; assay type: ADME, cell-free; conditions: read-out: Stability

T1 sequence (P34972 whole entry): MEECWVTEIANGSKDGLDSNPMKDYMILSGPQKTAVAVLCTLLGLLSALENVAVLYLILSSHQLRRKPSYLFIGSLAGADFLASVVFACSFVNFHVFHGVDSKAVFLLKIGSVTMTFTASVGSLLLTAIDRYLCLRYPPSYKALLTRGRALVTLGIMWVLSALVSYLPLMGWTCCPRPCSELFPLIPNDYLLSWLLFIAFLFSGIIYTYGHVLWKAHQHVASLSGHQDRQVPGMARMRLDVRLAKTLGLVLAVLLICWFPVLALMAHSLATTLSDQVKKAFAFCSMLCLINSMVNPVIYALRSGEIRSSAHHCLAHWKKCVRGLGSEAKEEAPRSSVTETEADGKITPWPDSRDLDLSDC
T2 sequence (P21554 whole entry): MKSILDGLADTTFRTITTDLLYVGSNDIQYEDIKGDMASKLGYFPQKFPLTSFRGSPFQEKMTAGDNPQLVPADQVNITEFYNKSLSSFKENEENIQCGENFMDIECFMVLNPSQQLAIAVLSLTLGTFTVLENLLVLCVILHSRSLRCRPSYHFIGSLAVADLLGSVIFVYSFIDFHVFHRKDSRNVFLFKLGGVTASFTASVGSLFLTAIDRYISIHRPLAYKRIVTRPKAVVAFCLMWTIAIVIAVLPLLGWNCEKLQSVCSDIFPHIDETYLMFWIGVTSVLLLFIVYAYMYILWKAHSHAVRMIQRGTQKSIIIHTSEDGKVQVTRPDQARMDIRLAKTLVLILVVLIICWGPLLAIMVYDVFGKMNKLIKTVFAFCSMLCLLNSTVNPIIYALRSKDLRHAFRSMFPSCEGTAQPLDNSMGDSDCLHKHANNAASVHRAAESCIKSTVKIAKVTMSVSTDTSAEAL

CCCCOc1c(OC)ccc2cc(C(=O)NCc3ccc([18F])cc3)c(=O)[nH]c12
Ki (Cannabinoid receptor 2 [1]): 2.8 nM
Ki (Cannabinoid receptor 1 [2]): > 10000 nM

O=C(CCc1nc(-c2ccc(F)cc2Br)no1)Nc1ccc2c(c1)c1ccccc1n2CCO
Ki (Cannabinoid receptor 2 [3]): 367 nM

O=C(CCCc1nc(-c2ccc(F)cc2)no1)Nc1ccc2c(c1)c1ccccc1n2CCCO
inhibition (Cannabinoid receptor 2 [4]): 19%

O=C(CCc1nc(-c2ccc(Cl)cc2)no1)Nc1ccc2c(c1)c1ccccc1n2CCCF
inhibition (Cannabinoid receptor 2 [4]): 43%

O=C(CCCc1nc(-c2ccc(F)cc2Br)no1)Nc1ccc2c(c1)c1ccccc1n2CCO
inhibition (Cannabinoid receptor 2 [4]): 0%

O=C(CCc1nc(-c2ccc(F)cc2Br)no1)Nc1ccc2c(c1)c1ccccc1n2CCF
Ratio Ki (Homo sapiens): > 200
IC50 (Cannabinoid receptor 1 [5]): > 1000 nM
Ki (Cannabinoid receptor 2 [3]): 5.8 nM

O=C(CCc1nc(-c2ccc(Br)cc2F)no1)Nc1ccc2c(c1)c1ccccc1n2CCO
inhibition (Cannabinoid receptor 2 [4]): 35%

O=C(CCc1nc(-c2ccc(F)cc2Br)no1)Nc1ccc2c(c1)c1ccccc1n2CCCO
IC50 (Cannabinoid receptor 1 [5]): > 1000 nM
Ki (Cannabinoid receptor 2 [3]): 33 nM

Cc1ccc(-c2noc(CCC(=O)Nc3ccc4c(c3)c3ccccc3n4CCF)n2)cc1
Ki (Cannabinoid receptor 2 [3]): 377 nM

Cc1c(CCN2CCOCC2)c2cc(O[11CH3])ccc2n1C(=O)c1cccc(Cl)c1Cl
Ki (Cannabinoid receptor 2 [1]): 35 nM
Ki (Cannabinoid receptor 1 [2]): 6000 nM

O=C(CCc1nc(-c2ccc(F)cc2)no1)Nc1ccc2c(c1)c1ccccc1n2CCF
IC50 (Cannabinoid receptor 1 [5]): > 1000 nM
Ki (Cannabinoid receptor 2 [3]): 41 nM

O=C(CCCc1nc(-c2ccc(F)cc2)no1)Nc1ccc2c(c1)c1ccccc1n2CCF
inhibition (Cannabinoid receptor 2 [4]): 25%

O=C(CCc1nc(-c2ccc(Cl)cc2)no1)Nc1ccc2c(c1)c1ccccc1n2CCF
Ki (Cannabinoid receptor 2 [3]): 291 nM

Cc1ccc(-c2noc(CCC(=O)Nc3ccc4c(c3)c3ccccc3n4CCCO)n2)cc1
inhibition (Cannabinoid receptor 2 [4]): 28%

N#Cc1cc(F)ccc1-c1noc(CCC(=O)Nc2ccc3c(c2)c2ccccc2n3CCF)n1
IC50 (Cannabinoid receptor 1 [5]): > 1000 nM
Ki (Cannabinoid receptor 2 [3]): 858 nM

O=C(CCCc1nc(-c2ccc(F)cc2Br)no1)Nc1ccc2c(c1)c1ccccc1n2CCCF
inhibition (Cannabinoid receptor 2 [4]): 25%

Cc1ccc(-c2noc(CCC(=O)Nc3ccc4c(c3)c3ccccc3n4CCCF)n2)cc1
inhibition (Cannabinoid receptor 2 [4]): 13%

COc1ccc(S(=O)(=O)c2ccc([C@H](C)NS(C)(=O)=O)cc2)c(S(=O)(=O)c2ccc(O[11CH3])cc2)c1
logP [6]: 2.15
Ki (Cannabinoid receptor 2 [1]): 4.5 nM
Ki (Cannabinoid receptor 1 [2]): 79 nM

O=C(CCc1nc(-c2ccc(Cl)cc2)no1)Nc1ccc2c(c1)c1ccccc1n2CCO
Ki (Cannabinoid receptor 2 [3]): 990 nM

Cc1ccc(-c2noc(CCC(=O)Nc3ccc4c(c3)c3ccccc3n4CCO)n2)cc1
inhibition (Cannabinoid receptor 2 [4]): 10%

O=C(CCc1nc(-c2ccc(F)cc2)no1)Nc1ccc2c(c1)c1ccccc1n2CCCO
Ki (Cannabinoid receptor 2 [3]): 195 nM

O=C(CCCc1nc(-c2ccc(Cl)cc2)no1)Nc1ccc2c(c1)c1ccccc1n2CCO
Ki (Cannabinoid receptor 2 [3]): 584 nM

Cc1ccc(-c2noc(CCCC(=O)Nc3ccc4c(c3)c3ccccc3n4CCCF)n2)cc1
inhibition (Cannabinoid receptor 2 [4]): 0%

O=C(CCCc1nc(-c2ccc(Cl)cc2)no1)Nc1ccc2c(c1)c1ccccc1n2CCCO
inhibition (Cannabinoid receptor 2 [4]): 10%

O=C(CCCc1nc(-c2ccc(F)cc2Br)no1)Nc1ccc2c(c1)c1ccccc1n2CCF
Ki (Cannabinoid receptor 2 [3]): 559 nM

Cc1ccc(-c2noc(CCCC(=O)Nc3ccc4c(c3)c3ccccc3n4CCCO)n2)cc1
inhibition (Cannabinoid receptor 2 [4]): 13%

N#Cc1cc(F)ccc1-c1noc(CCC(=O)Nc2ccc3c(c2)c2ccccc2n3CCO)n1
Ki (Cannabinoid receptor 2 [3]): 486 nM

O=C(CCCc1nc(-c2ccc(Cl)cc2)no1)Nc1ccc2c(c1)c1ccccc1n2CCF
inhibition (Cannabinoid receptor 2 [4]): 23%

CCCCOc1c(OCC[18F])ccc2cc(C(=O)NC3CCCCC3)c(=O)[nH]c12
remaining at 10 min [7]: 41%
Ki (Cannabinoid receptor 1 [2]): > 1000 nM

O=C(CCc1nc(-c2ccc(F)cc2Br)no1)Nc1ccc2c(c1)c1ccccc1n2CCCF
Ki (Cannabinoid receptor 2 [3]): 1800 nM

O=C(CCc1nc(-c2ccc(F)cc2)no1)Nc1ccc2c(c1)c1ccccc1n2CCO
Ki (Cannabinoid receptor 2 [3]): 1100 nM

Cc1s/c(=N\C(=O)C2C(C)(C)C2(C)C)n(CCO[11CH3])c1C
Ki (Cannabinoid receptor 2 [1]): 0.64 nM
Ki (Cannabinoid receptor 1 [2]): 270 nM

Cc1ccc(-c2noc(CCCC(=O)Nc3ccc4c(c3)c3ccccc3n4CCO)n2)cc1
inhibition (Cannabinoid receptor 2 [4]): 4%

O=C(CCc1nc(-c2ccc(F)cc2)no1)Nc1ccc2c(c1)c1ccccc1n2CCCF
inhibition (Cannabinoid receptor 2 [4]): 10%

CCCCOc1c(O[11CH3])ccc2cc(C(=O)NC3CCCCC3)c(=O)[nH]c12
remaining at 10 min [7]: 24%
Ki (Cannabinoid receptor 1 [2]): > 1000 nM

CCn1c2ccccc2c2cc(NC(=O)CCc3nc(-c4ccc(F)cc4C#N)no3)ccc21
Ki (Cannabinoid receptor 1 [5]): > 10000 nM
Ki (Cannabinoid receptor 2 [3]): 6.98 nM

Cc1ccc(-c2noc(CCCC(=O)Nc3ccc4c(c3)c3ccccc3n4CCF)n2)cc1
inhibition (Cannabinoid receptor 2 [4]): 0%

O=C(CCc1nc(-c2ccc(Br)cc2F)no1)Nc1ccc2c(c1)c1ccccc1n2CCF
Ki (Cannabinoid receptor 2 [3]): 476 nM

O=C(CCCc1nc(-c2ccc(F)cc2)no1)Nc1ccc2c(c1)c1ccccc1n2CCO
inhibition (Cannabinoid receptor 2 [4]): 12%

O=C(CCCc1nc(-c2ccc(F)cc2)no1)Nc1ccc2c(c1)c1ccccc1n2CCCF
inhibition (Cannabinoid receptor 2 [4]): 0%

O=C(CCc1nc(-c2ccc(F)cc2Br)no1)Nc1ccc2c(c1)c1ccccc1n2CCCCF
inhibition (Cannabinoid receptor 2 [4]): 35%

O=C(CCCc1nc(-c2ccc(F)cc2Br)no1)Nc1ccc2c(c1)c1ccccc1n2CCCO
inhibition (Cannabinoid receptor 2 [4]): 9%

O=C(CCc1nc(-c2ccc(F)cc2Br)no1)Nc1ccc2c(c1)c1ccccc1n2CCCCO
IC50 (Cannabinoid receptor 1 [5]): > 1000 nM
Ki (Cannabinoid receptor 2 [3]): 96 nM
